An excerpt weighted towards active compounds, which were near 5.3% of everything screened.
T cruzi inh: T. cruzi replication inhibition; T. cruzi beta-gal in NIH3T3, luminescence, 90 h; inhibition, % (no concentration beside the values); actives 1.4% (n = 300,000);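 active = mean inhibition across valid replicates above about 55%, limit read from the data; inconclusive = mean below that limit but half or more replicates reach it; inactive = mean below it, under half of replicates reach it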;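 note: signal also drops with host cell toxicity which is not excluded here; higher percent means less beta-gal luminescence so fewer parasites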
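System – NIH/3T3 host cells with β-galactosidase reporter T. cruzi · Doses – single 50 nL compound addition per well in DMSO · Reagent – 5000 T. cruzi trypomastigotes/well · Medium – Low-serum DMEM with 2% FBS · Timing – ≥90 h infection period, 3 h prior cell attachment · Evaluation – parasite load inhibition, % · Technique – GalScreen luminescence, 60 min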
NLRP3 yeast inh: blocks the NALP3 inflammasome reconstituted in yeast. actives 0.39% (n = 330,000). inhibition, % at 10 µM. Yeast reconstituted NLRP3/ASC/caspase-1, beta-gal luminescence, 24 h;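 active = inhibition of 50% or more; inactive = inhibition below 50%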
Beta cell apopt: beta cell apoptosis inhibition | INS-1E cytokine-induced death, ATP luminescence, 48 h; percent of positive-control rescue, neutral wells zero | protection from apoptosis, % (no concentration beside the values) | actives 0.8% (n = 300,000) | AID 435005;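 active = Every replicate reaches about 75%, or at least half do and their mean reaches it too, limit read from the data; inconclusive = At least half of replicates reach the limit but their mean does not; inactive = Under half of replicates reach the limit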;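 note: higher means more ATP so stronger rescue from cytokine killing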
Calb FLC: affects C. albicans growth with fluconazole | AID 1979 | C. albicans CaCi-2 + fluconazole, Alamar Blue growth, 48 h | growth inhibition, % (test concentration not listed) | actives 0.57% (n = 300,000);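 active = growth inhibition above about 58% in most replicates, limit read from the data, passing the limit was not always enough; inconclusive = exactly half the replicates above a set limit; inactive = most replicates below a set limit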;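 note: all wells also contain fluconazole at 8 µg/ml as a sub-toxic cotreatment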
Mdm2-MdmX inh: disrupts the human Mdm2-MdmX interaction | O15151+Q00987 | actives 3% (n = 330,000) | AID 485346 | inhibition, % at 8 µM | SaOS-2 split-luciferase Mdm2/MdmX complementation, luminescence;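 active = inhibition of at least 50% at 8 µM in the primary screen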
Target sequence (O15151 whole entry, looked up): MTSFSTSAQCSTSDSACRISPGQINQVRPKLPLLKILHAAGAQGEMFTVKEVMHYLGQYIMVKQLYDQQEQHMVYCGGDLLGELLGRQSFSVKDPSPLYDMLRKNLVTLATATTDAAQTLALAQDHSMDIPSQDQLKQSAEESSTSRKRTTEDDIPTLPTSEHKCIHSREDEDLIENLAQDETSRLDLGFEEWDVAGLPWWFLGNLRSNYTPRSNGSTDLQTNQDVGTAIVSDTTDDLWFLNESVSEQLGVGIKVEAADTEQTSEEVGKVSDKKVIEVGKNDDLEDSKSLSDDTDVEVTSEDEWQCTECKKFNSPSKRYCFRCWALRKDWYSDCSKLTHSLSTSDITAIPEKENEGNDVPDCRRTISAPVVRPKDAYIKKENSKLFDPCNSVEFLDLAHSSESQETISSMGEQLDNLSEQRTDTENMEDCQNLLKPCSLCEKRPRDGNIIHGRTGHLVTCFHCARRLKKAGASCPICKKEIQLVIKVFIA
Target sequence (Q00987 whole entry, looked up): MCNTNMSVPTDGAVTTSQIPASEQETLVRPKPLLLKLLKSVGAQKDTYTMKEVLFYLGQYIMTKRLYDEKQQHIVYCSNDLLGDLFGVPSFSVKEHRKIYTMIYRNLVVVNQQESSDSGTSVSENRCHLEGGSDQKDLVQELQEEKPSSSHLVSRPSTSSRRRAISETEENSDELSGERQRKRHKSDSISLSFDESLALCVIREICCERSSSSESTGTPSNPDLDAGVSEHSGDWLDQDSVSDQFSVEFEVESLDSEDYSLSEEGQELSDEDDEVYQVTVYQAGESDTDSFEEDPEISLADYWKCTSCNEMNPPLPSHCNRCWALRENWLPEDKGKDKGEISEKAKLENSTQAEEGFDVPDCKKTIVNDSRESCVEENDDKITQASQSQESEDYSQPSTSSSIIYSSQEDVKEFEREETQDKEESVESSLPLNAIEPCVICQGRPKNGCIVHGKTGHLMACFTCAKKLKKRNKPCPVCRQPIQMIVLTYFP
CSC inhib: blocks cancer stem cells; cancer stem cell-like cells viability, luminescence; inhibition, % at 7.5 µM; actives 1.1% (n = 300,000); AID 2717; in the data active = inhibition above about 75%; inconclusive = no clear call, values can overlap the other calls; tested in HMLE shEcad cells
Mdm2-MdmX conf: human Mdm2/MdmX binding inhibition, confirmed. shares compounds with Mdm2-MdmX inh. luminescent assay. inhibition, % at 8 µM. actives 55% (n = 10,000). AID 489028; in the data active = inhibition above about 40%
FLuc counter: inhibits full-length luciferase, flagging false Mdm2/MdmX hits; actives 77% (n = 6,200); SaOS-2 full-length luciferase counterscreen, luminescence; shares compounds with Mdm2-MdmX inh; inhibition, % at 8 µM;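 active = mean inhibition at 8 µM reaching about 37%, which flags the compound as non-specific, limit read from the data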;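 note: p53-null SaOS-2 cells with luciferase driven by a doxycycline-inducible promoter; compound on cells about two nights before reading with doxycycline added after day one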
Of the large screens only hits and unclear results are named; the others gave an inactive call (follow-up assays come after a bar, where shown).

Cc1ccc(-n2c(/C=C/c3ccccn3)nc3ccccc3c2=O)cc1	Mdm2-MdmX inh 59 (no result: Beta cell apopt, CSC inhib) | Mdm2-MdmX conf inactive
CCOC(=O)C1(CCOc2ccccc2)CCN(C2Cc3ccccc3C2)CC1	none
COC(=O)[C@@H](c1ccccc1)C1CCCCN1 (stereo not given in full)	none (no result: T cruzi inh, Beta cell apopt, Calb FLC, CSC inhib)
Nc1nnc(CCN2CCCCC2)s1	none (no result: CSC inhib)
Cc1ccc2c(c1)C1CN(C)CCC1N2C(=O)c1cccnc1Cl (stereo not given)	none
CC(=O)O[C@H]1[C@H]2O[C@]23[C@@H]2CC[C@]4(O)C[C@@H](O)CC[C@]4(C)C2CC[C@]3(C)[C@H]1c1ccc(=O)oc1 (stereo not given in full)	Mdm2-MdmX inh 85, CSC inhib 105 (no result: T cruzi inh, Calb FLC) | Mdm2-MdmX conf 64 | FLuc counter 48
O=C1NC(=O)N(Cc2ccccc2)C(=O)/C1=C/N1CCCc2ccccc21	none
CC1(C)C(C(=O)N2CCN(c3ccc(Cl)cc3)CC2)C1(C)C	none (no result: Calb FLC)
Cc1ccc2c(c1)C1CN(C)CCC1N2C(=O)CCCN1C(=O)c2cccc3cccc(c23)C1=O (stereo not given)	T cruzi inh inconclusive, Mdm2-MdmX inh 51 | Mdm2-MdmX conf inactive
CC(C)(C)n1c(O)c(C=Nc2ccc3c(c2)CCC3)c(=O)[nH]c1=O	none
COC(=O)C1=C(c2ccc3ccccc3c2)C[C@@H]2CC[C@H]1N2C(=O)NC1CC1	none (no result: T cruzi inh, Calb FLC)
COc1ccc2c(c1OC)CN1CCc3cc4c(cc3[C@H]1C2)OCO4	none (no result: T cruzi inh, Calb FLC)
COc1cc2c(c(OC)c1OC)-c1ccc(O)c(=O)cc1C(NC(C)=O)CC2 (stereo not given)	Mdm2-MdmX inh 69 | Mdm2-MdmX conf 66 | FLuc counter 110
CCN(CCO)c1ccc(N=Cc2c(O)n(C)c(=S)[nH]c2=O)cc1	none
NC(N)=N/N=C/c1ccc(N(c2ccccc2)c2ccccc2)cc1	Beta cell apopt 110, Calb FLC 94, Mdm2-MdmX inh 97, CSC inhib 110 | Mdm2-MdmX conf 100 | FLuc counter inactive
COc1ccc(CCNC(C)CCc2ccc(OC)cc2)cc1 (stereo not given)	none
Cc1ccc2c(c1)C1CN(C)CCC1N2C(=O)c1cn(-c2ccccc2)nc1-c1ccccc1 (stereo not given)	Mdm2-MdmX inh 73 | Mdm2-MdmX conf inactive | FLuc counter 76
Cc1cc(NC(=O)CCl)no1	none
COC(=O)C1=C(c2ccc(F)cc2OCc2ccccc2)C[C@@H]2CC[C@H]1N2C(=O)N1CCCCC1	none (no result: T cruzi inh, Calb FLC)
Cc1cccc(NC2=NCCCS2)c1	none
CC12CC[C@H]3[C@@H](CCC4(O)C[C@H](O)CCC34/C=N/NC(=O)Cc3ccccc3)C1(O)CCC2C1=CC(=O)OC1 (stereo not given in full)	none
Cc1ccc(-n2cc(CNC(C)Cc3cnccn3)c(-c3cccc(C)c3)n2)cc1 (stereo not given)	none
CN1CC2([N+](=O)[O-])CC=C(Cl)C([N+](=O)[O-])(C1)C2 (stereo not given)	none
O=C1NC(=O)N(Cc2ccccc2)C(=O)/C1=C\C=C\c1ccco1	Mdm2-MdmX inh 66, CSC inhib inconclusive | Mdm2-MdmX conf inactive
COC1=C[C@@H]2C3=C([C@@H]2C1=O)[C@@H](NC(C)=O)CCc1cc(OC)c(OC)c(OC)c13	none (no result: T cruzi inh, Calb FLC)
O=c1c2ccccc2nc(/C=C/c2ccccc2O)n1-c1ccccc1O	Mdm2-MdmX inh 82 | Mdm2-MdmX conf 56 | FLuc counter 63
Cc1ccc2c(c1)C1CN(C)CCC1N2C(=O)Nc1cccc(C(F)(F)F)c1 (stereo not given)	Mdm2-MdmX inh 55 | Mdm2-MdmX conf inactive | FLuc counter 65
CN1CCN(CCOC2c3ccccc3CSc3ccc(Cl)cc32)CC1 (stereo not given)	Calb FLC inconclusive
C#CCOc1cc(C2C3=C(COC3=O)Nc3cc4c(cc32)OCO4)ccc1OC (stereo not given)	Mdm2-MdmX inh 59 (no result: Calb FLC) | Mdm2-MdmX conf 58 | FLuc counter 80
COc1cc(/C=C/c2nc3ccccc3c(=O)n2-c2ccc(O)cc2)ccc1O	Mdm2-MdmX inh 77 | Mdm2-MdmX conf 46 | FLuc counter 95
C[C@@H]1O[C@@H](O[C@H]2C[C@@H](O)[C@]3(CO)[C@@H]4C(CC[C@]3(O)C2)[C@@]2(O)CC[C@H](C3COC(=O)C3)[C@@]2(C)C[C@H]4O)[C@H](O)[C@H](O)[C@H]1O (stereo not given in full)	Mdm2-MdmX inh 68, CSC inhib 83 (no result: T cruzi inh, Calb FLC) | Mdm2-MdmX conf 70 | FLuc counter inactive
O=C1NC(=O)N(Cc2ccco2)C(=O)/C1=C/C=C/c1ccco1	none
COC(=O)C1CN(C#N)N(c2ccc(Cl)cc2)C12c1ccccc1-c1ccccc12 (stereo not given)	Beta cell apopt 112, Mdm2-MdmX inh 95 | Mdm2-MdmX conf inactive
COc1cc(C2c3cc4c(cc3CC3COC(=O)C32)OCO4)cc(OC)c1OC (stereo not given)	Mdm2-MdmX inh 61 (no result: T cruzi inh, Beta cell apopt, Calb FLC, CSC inhib) | Mdm2-MdmX conf 54 | FLuc counter 98
CNc1ccc2nc3ccccc3[n+](C)c2c1	T cruzi inh 59, Beta cell apopt 93, Mdm2-MdmX inh 83 | Mdm2-MdmX conf 50 | FLuc counter inactive
C[n+]1c2ccccc2nc2ccc(NCCO)cc21	none
NP(=O)(OCCCc1ccccc1)Oc1ccccc1 (stereo not given)	none
CCN(CC)S(=O)(=O)N1CCC(C(=O)N2CCC3(CC2)OCCO3)CC1	none
COC(=O)C1=C(c2ccc(F)cc2OCc2ccccc2)C[C@@H]2CC[C@H]1N2C(=O)N1CCC(O)(c2ccc(Cl)cc2)CC1	Mdm2-MdmX inh 69 (no result: T cruzi inh, Calb FLC, CSC inhib) | Mdm2-MdmX conf inactive
Cc1ccc2c(c1)[C@@H]1CN(C)CC[C@@H]1N2C(=O)Nc1cccc(C(F)(F)F)c1	Mdm2-MdmX inh 52 (no result: CSC inhib) | Mdm2-MdmX conf inactive
Clc1ccc2c(c1)C(OC1CN3CCC1CC3)c1ccccc1CS2 (stereo not given)	Mdm2-MdmX inh 64 | Mdm2-MdmX conf inactive | FLuc counter 61
COc1ccc2[nH]c(C)c(CCNCc3cn(C)c4ccccc34)c2c1	none (no result: T cruzi inh, Calb FLC)

Bioassay records from PubChem.
